The text below walks through data of ChEMBL document CHEMBL1137254, “Structurally simple, potent, Plasmodium selective farnesyltransferase inhibitors that arrest the growth of malaria parasites” (J Med Chem, 2006).

pEC50, pIC50: −log10 of the molar value.

In data set [1] the target is T1, Protein farnesyltransferase (PFT) (Plasmodium falciparum) (UniProt Q5EI73+Q5EI74). Briefly: Inhibition of Plasmodium falciparum PFT at 50 nM.
The target of data set [2] is T1, Protein farnesyltransferase (PFT) (Plasmodium falciparum). Briefly: Inhibition of Plasmodium falciparum PFT at 5 nM.
The test system of data set [3] is Plasmodium falciparum. The data set can be described thus: Inhibition of Plasmodium falciparum 3D7 growth as reduced [3H]hypoxanthine incorporation. Type of data set: functional. To be noted: 3D7, 72 h, read-out: ED50 (the source's name). In a few lines:
(§1)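 Inhibitor in DMSO was added to P. falciparum culture (0.5% parasitemia, 0.5% hematocrit) in RPMI-1640 with 20% human A+ plasma. Cultures were held 48 h at 37 °C under 5% CO2/5% O2/90% N2, then pulsed with [8-3H]hypoxanthine (0.3 μCi) for 24 h more. Cells were harvested and counted by β-scintillation. Background from uninfected RBCs was subtracted, with DMSO set as 100%. ED50 was obtained by linear regression.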

Data set [4] relates to Plasmodium falciparum. Briefly: Inhibition of Plasmodium falciparum K1 growth as reduced [3H]hypoxanthine incorporation. Type of data set: functional. To be noted: K1, 72 h, read-out: ED50 (the source's name). In a few lines:
as §1

Data set [5] deals with T2, Protein farnesyltransferase (PFT) (Plasmodium falciparum, UniProt Q5EI73+Q5EI74).
T2 sequence (Q5EI73 whole entry): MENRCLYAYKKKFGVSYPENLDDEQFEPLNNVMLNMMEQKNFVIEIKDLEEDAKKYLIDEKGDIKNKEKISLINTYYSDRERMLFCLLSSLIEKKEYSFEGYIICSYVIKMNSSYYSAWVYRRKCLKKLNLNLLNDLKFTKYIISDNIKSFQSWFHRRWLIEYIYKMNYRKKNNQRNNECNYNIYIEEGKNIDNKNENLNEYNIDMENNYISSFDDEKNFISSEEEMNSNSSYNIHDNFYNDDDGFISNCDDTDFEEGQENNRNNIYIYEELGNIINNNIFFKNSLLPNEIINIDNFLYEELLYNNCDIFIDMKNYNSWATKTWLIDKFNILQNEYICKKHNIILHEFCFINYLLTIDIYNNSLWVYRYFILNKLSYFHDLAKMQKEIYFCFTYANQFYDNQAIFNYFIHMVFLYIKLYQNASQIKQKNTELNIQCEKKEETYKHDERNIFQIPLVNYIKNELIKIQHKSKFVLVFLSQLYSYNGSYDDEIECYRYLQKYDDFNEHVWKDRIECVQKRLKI
T2 sequence (Q5EI74 whole entry): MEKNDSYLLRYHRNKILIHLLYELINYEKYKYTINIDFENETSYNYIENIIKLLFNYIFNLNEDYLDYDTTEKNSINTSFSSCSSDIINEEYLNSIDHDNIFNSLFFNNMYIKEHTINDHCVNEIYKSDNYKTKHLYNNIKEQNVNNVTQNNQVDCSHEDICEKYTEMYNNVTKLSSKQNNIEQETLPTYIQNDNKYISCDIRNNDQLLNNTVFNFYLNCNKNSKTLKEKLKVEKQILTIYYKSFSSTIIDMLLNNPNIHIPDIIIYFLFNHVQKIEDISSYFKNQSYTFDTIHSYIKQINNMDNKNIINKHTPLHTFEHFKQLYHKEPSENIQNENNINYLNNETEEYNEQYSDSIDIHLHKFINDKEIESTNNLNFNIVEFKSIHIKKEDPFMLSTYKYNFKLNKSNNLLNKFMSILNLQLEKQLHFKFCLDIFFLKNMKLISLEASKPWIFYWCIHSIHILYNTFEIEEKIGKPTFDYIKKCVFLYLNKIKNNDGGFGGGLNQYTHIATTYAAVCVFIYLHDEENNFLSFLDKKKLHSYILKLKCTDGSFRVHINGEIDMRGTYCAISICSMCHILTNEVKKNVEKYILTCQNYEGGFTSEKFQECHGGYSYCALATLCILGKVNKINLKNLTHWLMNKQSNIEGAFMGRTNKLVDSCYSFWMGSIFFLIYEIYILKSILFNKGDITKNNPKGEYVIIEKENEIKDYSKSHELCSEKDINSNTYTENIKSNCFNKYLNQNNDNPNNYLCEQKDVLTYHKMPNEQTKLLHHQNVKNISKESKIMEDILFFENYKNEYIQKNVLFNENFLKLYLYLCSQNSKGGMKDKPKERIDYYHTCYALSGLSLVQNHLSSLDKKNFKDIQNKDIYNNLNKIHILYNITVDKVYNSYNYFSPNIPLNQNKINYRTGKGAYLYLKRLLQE
Briefly: Inhibition of Plasmodium falciparum PFT. Type of data set: protein-complex assay.

Data set [6] concerns the target T1, Protein farnesyltransferase (PFT) (Plasmodium falciparum). Briefly: Selectivity for inhibition of Plasmodium falciparum PFT over rat PFT. Type of data set: protein-complex assay.
The nature of data set [7]: Tmax in mouse at 50 mg/kg, po. To be noted: in vivo. Type of data set: ADME, organism-based. Also on record: dose 50 mg/kg, route oral. Summed up: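 Oral gavage at 50 mg/kg in 90% saline, 3% ethanol, 7% Tween; inhibitor concentration in plasma followed over 5 h. Values are averages of three animals per species (mice or rats). Reported parameters are AUC, Cmax, Tmax and elimination t1/2.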

The term inhibition denotes how much of the control response was suppressed. Read a low inhibition as little suppression. With `O=S(=O)(c1ccccc1)N(CCN(Cc1c[nH]cn1)c1ccccc1)Cc1ccccc1`, the inhibition in data set [1] is 7%.
On the same count and under the same terms, under `Cn1cnc(S(=O)(=O)N(CCN(Cc2c[nH]cn2)c2ccccc2)Cc2ccccc2)c1` stands 32%; under `O=S(=O)(c1cccs1)N(CCN(Cc1c[nH]cn1)c1ccccc1)Cc1ccccc1`, 5%.
Still for that read-out and setting: under `O=S(=O)(c1ccc2ccccc2c1)N(CCN(Cc1c[nH]cn1)c1ccccc1)Cc1ccccc1` stands 0%.
As to `C=CCN(CCN(Cc1cncn1C)c1ccc(C#N)cc1)S(=O)(=O)c1cn(C)cn1`, the inhibition stood at 1% in data set [2] and 42% in data set [1].
As to `Cn1cnc(S(=O)(=O)N(CCN(Cc2cncn2C)c2ccc(C#N)cc2)Cc2cccc(-n3cccc3)c2)c1`, the pEC50 in the data set with Plasmodium falciparum [3] was 5.60; with Plasmodium falciparum [4] it was 5.40. In addition, the inhibition in data set [2] turned out to be 37%; in data set [1], 74%.
Consider `Cn1cnc(S(=O)(=O)N(CCN(Cc2cncn2C)c2ccc(C#N)cc2)CC2CCOCC2)c1`, for which the inhibition in data set [2] came to 28%; in data set [1] it was 84%.
In the same order, the values of `CC(C)C(=O)N(CCN(Cc1cncn1C)c1ccc(C#N)cc1)Cc1ccccc1` are 0% and 61%.
In the same order, the values of `Cn1cncc1CN(CCN(Cc1ccccc1)S(=O)(=O)c1cccc2cccnc12)c1ccc(C#N)cc1` are 14% and 35%.
In the same order, the values of `Cn1cnc(S(=O)(=O)N(CCN(Cc2cncn2C)c2ccc(C#N)cc2)Cc2ccc(-n3cccc3)cc2)c1` are 39% and 85%.
`C=C(C)CN(CCN(Cc1cncn1C)c1ccc(C#N)cc1)S(=O)(=O)c1cn(C)cn1`: the results for the inhibition in data set [2] and in data set [1] were 6% and 77%, respectively.
For the compound `Cn1cnc(S(=O)(=O)N(CCN(Cc2cncn2C)c2ccc(C#N)cc2)Cc2cccnc2)c1`, the inhibition was 18% in data set [2] and 74% in data set [1].
Regarding `C=C(Br)CN(CCN(Cc1cncn1C)c1ccc(C#N)cc1)S(=O)(=O)c1cn(C)cn1`, the results for the inhibition in data set [2] and in data set [1] were 25% and 80%, respectively.
As to `Cc1cccc(CN(CCN(Cc2cncn2C)c2ccc(C#N)cc2)S(=O)(=O)c2cn(C)cn2)c1`, the pEC50 in the data set on Plasmodium falciparum [3] is 6.52; with Plasmodium falciparum [4] it was 6.00. The inhibition in data set [2] stood at 61%; in data set [1] it was 94%.
Turning to `CC(=O)N(CCN(Cc1cncn1C)c1ccc(C#N)cc1)Cc1ccccc1`, the inhibition in data set [2] was found to be 0%; in data set [1], 56%.
On to `Cn1cnc(S(=O)(=O)N(CCN(Cc2cncn2C)c2ccc(C#N)cc2)CCn2cccc2)c1`, for which the inhibition in data set [2] came out at 11%; in data set [1] it was 56%.
For orientation: pIC50 means the IC50 on a negative log10 scale, so that one unit is a factor of ten. In data set [5], `CN(C)c1cccc2c(S(=O)(=O)N(CCN(Cc3cncn3C)c3ccc(C#N)cc3)Cc3ccccc3)cccc12` gave a negative-log IC50 (pIC50) of 7.26. Moreover, the figures for the inhibition in data set [2] and in data set [1] were 6% and 29%, respectively. The Selectivity ratio in data set [6] came to 3.3.
The compound `Cn1cnc(S(=O)(=O)N(CCN(Cc2cncn2C)c2ccc(Br)cc2)Cc2ccccn2)c1` gave a pIC50 in data set [5] of 8.72. In addition, the Selectivity ratio in data set [6] amounted to 44.
Compound `Cn1cnc(S(=O)(=O)N(CCN(Cc2cncn2C)c2ccc(C#N)cc2)Cc2ccc(C#N)cc2)c1` had a pIC50 in data set [5] of 7.02. The values for the inhibition in data set [2] and in data set [1] were 24% and 48%, respectively. For the same compound, the Selectivity ratio in data set [6] was 3.7.
`Cn1cncc1CN(CCN(Cc1ccccc1)S(=O)(=O)c1cccs1)c1ccc(C#N)cc1`: the inhibition in data set [2] stood at 17%; in data set [1] it was 74%.
On to `Cn1cnc(S(=O)(=O)N(CCN(Cc2cncn2C)c2ccc(C#N)cc2)CC2CCN(c3ncccn3)CC2)c1`, for which the inhibition in data set [2] is 74%; in data set [1] it was 96%.
As a reminder, the Tmax is the time from dosing to the highest level. On to `Cn1cncc1CN(CCN(Cc1ccccc1)S(=O)(=O)c1ccccn1)c1ccc(C#N)cc1`, for which the inhibition in data set [2] amounted to 64%; in data set [1], 95%. In data set [7], the time of peak concentration (Tmax) is 30 min.
As for `CC(C)C(=O)N1CCC(CN(CCN(Cc2cncn2C)c2ccc(C#N)cc2)S(=O)(=O)c2cn(C)cn2)CC1`, the inhibition in data set [2] worked out at 57%; in data set [1], 92%.
`Cn1cnc(S(=O)(=O)N(CCN(Cc2cncn2C)c2ccc(C#N)cc2)CC(=O)NC(C)(C)C)c1` gave a negative-log IC50 (pIC50) in data set [5] below 6.00. Also, the inhibition in data set [2] came out at 4%; in data set [1] it was 6%.
Take `Cn1cnc(S(=O)(=O)N(CCN(Cc2c[nH]cn2)c2ccc(Br)cc2)Cc2ccccc2)c1`: in data set [1], the inhibition was found to be 80%.
With `Cn1cnc(S(=O)(=O)N(CCN(Cc2cncn2C)c2ccc(C#N)cc2)CC2CCNCC2)c1`, the inhibition in data set [2] and in data set [1] was 5% in each case.
As to `Cc1ccc(CN(CCN(Cc2cncn2C)c2ccc(C#N)cc2)S(=O)(=O)c2cn(C)cn2)cc1`, the inhibition amounted to 45% in data set [2] and 54% in data set [1].
In data set [1], `O=S(=O)(c1cccc2cccnc12)N(CCN(Cc1c[nH]cn1)c1ccccc1)Cc1ccccc1` had an inhibition of 0%.
Turning to `Cn1cnc(S(=O)(=O)N(CCN(Cc2cncn2C)c2ccc(C#N)cc2)Cc2cccc(C#N)c2)c1`, the pEC50 in the data set on Plasmodium falciparum [3] is 6.46; with Plasmodium falciparum [4] it was 5.74. In addition, the inhibition worked out at 45% in data set [2] and 89% in data set [1].
In the case of `Cn1cnc(S(=O)(=O)N(CCN(Cc2cncn2C)c2ccc(C#N)cc2)Cc2cccc(-c3ccccc3)c2)c1`, the results for the inhibition in data set [2] and in data set [1] were 56% and 93%, respectively.
Compound `Cn1cncc1CN(CCN(Cc1ccccc1)S(=O)(=O)c1ccccc1)c1ccc(C#N)cc1` showed a pIC50 in data set [5] of 8.05. For the same compound, the inhibition in data set [2] came to 18%; in data set [1], 69%. Also, the Selectivity ratio in data set [6] came to 1.5.
In data set [5], `Cc1ccccc1CN(CCN(Cc1cncn1C)c1ccc(-c2ccccc2)cc1)S(=O)(=O)c1cn(C)cn1` gave a negative logarithm of the IC50 (pIC50) of 8.10. Moreover, the figures for the inhibition in data set [2] and in data set [1] were 49% and 85%, respectively. Also, the pEC50 with Plasmodium falciparum [4] is 5.59.
Turning to `Cn1cnc(S(=O)(=O)N(CCN(Cc2cncn2C)c2ccc(C#N)cc2)Cc2ccccn2)c1`, the pIC50 in data set [5] is 8.68. Also, the inhibition was 64% in data set [2] and 93% in data set [1].
For the compound `CC(=O)N1CCC(CN(CCN(Cc2cncn2C)c2ccc(C#N)cc2)S(=O)(=O)c2cn(C)cn2)CC1`, the inhibition in data set [2] worked out at 8%; in data set [1], 44%.
As for `CN(C)c1cccc2c(S(=O)(=O)N(CCN(Cc3c[nH]cn3)c3ccccc3)Cc3ccccc3)cccc12`, the inhibition in data set [1] came out at 0%.
As for `Cn1cnc(S(=O)(=O)N(CCN(Cc2cncn2C)c2ccc(C#N)cc2)Cc2ccncc2)c1`, the inhibition amounted to 22% in data set [2] and 62% in data set [1].
With `Cn1cnc(S(=O)(=O)N(CCN(Cc2cncn2C)c2ccc(C#N)cc2)CC2CCN(C(=O)OC(C)(C)C)CC2)c1`, the inhibition in data set [2] is 81%; in data set [1], 96%.
`Cn1cnc(S(=O)(=O)N(CCN(Cc2cncn2C)c2ccc(Br)cc2)Cc2ccccc2)c1` showed a negative-log IC50 (pIC50) in data set [5] of 8.70. The inhibition in data set [2] is 70%; in data set [1], 95%.
